Laboratory results: ChEMBL document CHEMBL2163252, “Azapeptide analogues of the growth hormone releasing peptide 6 as cluster of differentiation 36 receptor ligands with reduced affinity for the growth hormone secretagogue receptor 1a” (J Med Chem, 2012)
Starred links: 1 amine or outer side, 2 acyl side, 3 side chain; linkers in the order of their positions; H or OH if unused. Non-standard residues stand in square brackets, D forms with d. Residues, ends and D or L forms follow the SMILES beside them. Haic = O=C1[C@@H](N[*:1])CCc2cccc3c2N1[C@H](C(=O)[*:2])C3; dTrp(2-Me) = Cc1[nH]c2ccccc2c1C[C@@H](N)C(=O)O; azaTyr = O=C(N(Cc1ccc(O)cc1)N[*:1])[*:2]; azaPhe = O=C(N(Cc1ccccc1)N[*:1])[*:2]; azaLeu = CC(C)CN(N[*:1])C(=O)[*:2]; azaPro = O=C(N1CCCN1[*:1])[*:2]; Aib = CC(C)(N)C(=O)O; azaGly = NNC(=O)O

Columns and labels:
[1] = Antiangiogenic effect in […] mouse microvascular choroid explants assessed as choroid sprouting at 10^-7 M after 4 days (reference value: 53%); assay type: functional
[2] = target: Growth hormone secretagogue receptor type 1 (Homo sapiens, UniProt Q92847); test: Displacement of [125I]ghrelin expressed in LLC-PK1 cells incubated for 1 hr by gamma counting method; assay type: cell-based
Outline: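 Membranes from LLC-PK1 cells transiently transfected with GHS-R1a (CaPO₄; harvested 24 h later; freeze/thaw lysis, 10000g), 10 μg protein/tube. Incubated with ¹²⁵I-ghrelin (40,000 cpm) and competitor 10⁻¹² to 10⁻⁵ M, 1 h at RT, in Tris/MgCl₂/EDTA/bacitracin buffer pH 7.3. Nonspecific binding set with 10⁻⁵ M competitor. Bound separated by filtration on PEI-soaked GF/C filters, gamma counted.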

Platelet glycoprotein 4 = Platelet glycoprotein 4 (Rattus norvegicus, UniProt Q07969); test: Displacement of photoactivatable [125I]-Tyr-Bpa-Ala-Hexarelin from CD36 in Sprague-Dawley rat cardiac membranes incubated for 60 mins by densitometry; assay type: cell membranes, Membrane
Chain of Platelet glycoprotein 4 (Q07969 whole entry): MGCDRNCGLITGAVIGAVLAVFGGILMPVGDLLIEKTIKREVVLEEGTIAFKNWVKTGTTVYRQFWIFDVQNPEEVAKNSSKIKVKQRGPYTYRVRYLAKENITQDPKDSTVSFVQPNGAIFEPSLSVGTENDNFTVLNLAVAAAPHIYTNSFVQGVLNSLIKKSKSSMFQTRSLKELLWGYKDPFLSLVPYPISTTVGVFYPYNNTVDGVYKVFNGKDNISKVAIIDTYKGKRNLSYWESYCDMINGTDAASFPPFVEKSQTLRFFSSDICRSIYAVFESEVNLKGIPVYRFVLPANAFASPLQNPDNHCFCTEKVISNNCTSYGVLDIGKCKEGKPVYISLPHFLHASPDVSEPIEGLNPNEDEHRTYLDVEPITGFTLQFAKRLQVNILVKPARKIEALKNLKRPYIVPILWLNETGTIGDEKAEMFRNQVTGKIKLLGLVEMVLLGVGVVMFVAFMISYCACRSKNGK

Chain of Growth hormone secretagogue receptor type 1 (Q92847 whole entry): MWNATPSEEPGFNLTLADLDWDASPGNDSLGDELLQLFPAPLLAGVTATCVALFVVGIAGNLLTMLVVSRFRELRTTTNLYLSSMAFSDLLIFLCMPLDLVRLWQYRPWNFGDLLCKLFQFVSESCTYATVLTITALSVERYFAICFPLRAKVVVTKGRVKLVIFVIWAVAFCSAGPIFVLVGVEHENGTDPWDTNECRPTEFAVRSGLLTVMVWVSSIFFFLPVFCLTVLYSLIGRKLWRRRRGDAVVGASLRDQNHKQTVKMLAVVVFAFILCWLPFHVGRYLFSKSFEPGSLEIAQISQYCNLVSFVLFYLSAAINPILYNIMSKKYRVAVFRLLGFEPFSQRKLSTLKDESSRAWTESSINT

| SMILES | Activity [1] | IC50 [2] | IC50 (Platelet glycoprotein 4) |
| --- | --- | --- | --- |
| CC(C)CN(NC(=O)[C@H](N)Cc1c[nH]c2ccccc12)C(=O)N[C@@H](Cc1c[nH]c2ccccc12)C(N)=O | 47% | > 10 µM | > 10 µM |
| C[C@H](N)C(=O)NN(Cc1ccccc1)C(=O)N[C@@H](C)C(=O)N[C@@H](Cc1c[nH]c2ccccc12)C(=O)N[C@H](Cc1ccccc1)C(=O)N[C@@H](CCCCN)C(N)=O (H-A[azaPhe]AW[dF]K-NH2) | 28% | > 10 µM | 42.7 µM |
| C[C@H](N)C(=O)N[C@H](Cc1c[nH]c2ccccc12)C(=O)N[C@@H](C)C(=O)NN(Cc1ccccc1)C(=O)N[C@H](Cc1ccccc1)C(=O)N[C@@H](CCCCN)C(N)=O (H-A[dW]A[azaPhe][dF]K-NH2) | 105% | > 10 µM | 7.58 µM |
| C[C@H](N)C(=O)N[C@H](Cc1c[nH]c2ccccc12)C(=O)NNC(=O)N[C@@H](Cc1c[nH]c2ccccc12)C(=O)N[C@H](Cc1ccccc1)C(=O)N[C@@H](CCCCN)C(N)=O (H-A[dW][azaGly]W[dF]K-NH2) | 72% |  | 6.06 µM |
| C[C@H](NC(=O)[C@@H](Cc1c[nH]c2ccccc12)NC(=O)[C@@H](N)Cc1cnc[nH]1)C(=O)N1CCCN1C(=O)N[C@H](Cc1ccccc1)C(=O)N[C@@H](CCCCN)C(N)=O (H-H[dW]A[azaPro][dF]K-NH2) |  | > 10 µM | > 10 µM |
| C[C@H](NC(=O)[C@@H](Cc1c[nH]c2ccccc12)NC(=O)[C@@H](N)Cc1cnc[nH]1)C(=O)NN(Cc1ccc(O)cc1)C(=O)N[C@H](Cc1ccccc1)C(=O)N[C@@H](CCCCN)C(N)=O (H-H[dW]A[azaTyr][dF]K-NH2) | 17% |  |  |
| C[C@H](NC(=O)NNC(=O)[C@@H](Cc1c[nH]c2ccccc12)NC(=O)[C@@H](N)Cc1cnc[nH]1)C(=O)N[C@H](Cc1ccccc1)C(=O)N[C@@H](CCCCN)C(N)=O (H-H[dW][azaGly]A[dF]K-NH2) |  | > 10 µM | > 10 µM |
| C[C@@H](NC(=O)[C@H](Cc1c[nH]c2ccccc12)NC(=O)NNC(=O)[C@@H](Cc1c[nH]c2ccccc12)NC(=O)[C@@H](N)Cc1cnc[nH]1)C(=O)N[C@@H](CCCCN)C(N)=O (H-H[dW][azaGly]W[dA]K-NH2) |  | > 10 µM | > 10 µM |
| CC(C)CN(NC(=O)[C@@H](Cc1c[nH]c2ccccc12)NC(=O)[C@@H](N)Cc1cnc[nH]1)C(=O)N[C@@H](C)C(=O)N[C@H](Cc1ccccc1)C(=O)N[C@@H](CCCCN)C(N)=O (H-H[dW][azaLeu]A[dF]K-NH2) |  | > 10 µM | 25.9 µM |
| CC(C)CN(NC(=O)[C@@H](Cc1c[nH]c2ccccc12)NC(=O)[C@@H](N)Cc1cnc[nH]1)C(=O)N[C@@H](Cc1c[nH]c2ccccc12)C(=O)N[C@H](C)C(=O)N[C@@H](CCCCN)C(N)=O (H-H[dW][azaLeu]W[dA]K-NH2) |  | > 10 µM | 9.48 µM |
| CC(C)CN(NC(=O)[C@@H](Cc1c[nH]c2ccccc12)NC(=O)[C@@H](N)Cc1cnc[nH]1)C(=O)N[C@@H](Cc1c[nH]c2ccccc12)C(=O)N[C@H](Cc1ccccc1)C(=O)N[C@@H](C)C(N)=O (H-H[dW][azaLeu]W[dF]A-NH2) | 25% |  | 7.59 µM |
| NCCCC[C@H](NC(=O)[C@@H](Cc1ccccc1)NC(=O)[C@H](Cc1c[nH]c2ccccc12)NC(=O)N1CCCN1C(=O)[C@@H](Cc1c[nH]c2ccccc12)NC(=O)[C@@H](N)Cc1cnc[nH]1)C(N)=O (H-H[dW][azaPro]W[dF]K-NH2) |  | > 10 µM | 9.81 µM |
| Cc1[nH]c2ccccc2c1C[C@@H](NC(=O)[C@@H](Cc1c(C)[nH]c2ccccc12)NC(=O)C(C)(C)N)C(N)=O (H-[Aib]-[dTrp(2-Me)]-[dTrp(2-Me)]-NH2) |  | 0.0629 µM | > 10 µM |
| Cc1[nH]c2ccccc2c1C[C@@H](NC(=O)[C@@H]1Cc2cccc3c2N1C(=O)[C@@H](N)CC3)C(=O)N[C@H](CCCCN)C(=O)N[C@@H](Cc1c[nH]c2ccccc12)C(=O)N[C@H](Cc1ccccc1)C(=O)N[C@@H](CCCCN)C(N)=O (Haic-[dTrp(2-Me)][dK]W[dF]K-NH2) | 3% | 0.75 µM | 1.11 µM |
